Measured values pooled from the literature.
Target: Serine/threonine-protein kinase Sgk1 (SGK1, Homo sapiens, UniProt O00141)
One construct used (O00141 1-431): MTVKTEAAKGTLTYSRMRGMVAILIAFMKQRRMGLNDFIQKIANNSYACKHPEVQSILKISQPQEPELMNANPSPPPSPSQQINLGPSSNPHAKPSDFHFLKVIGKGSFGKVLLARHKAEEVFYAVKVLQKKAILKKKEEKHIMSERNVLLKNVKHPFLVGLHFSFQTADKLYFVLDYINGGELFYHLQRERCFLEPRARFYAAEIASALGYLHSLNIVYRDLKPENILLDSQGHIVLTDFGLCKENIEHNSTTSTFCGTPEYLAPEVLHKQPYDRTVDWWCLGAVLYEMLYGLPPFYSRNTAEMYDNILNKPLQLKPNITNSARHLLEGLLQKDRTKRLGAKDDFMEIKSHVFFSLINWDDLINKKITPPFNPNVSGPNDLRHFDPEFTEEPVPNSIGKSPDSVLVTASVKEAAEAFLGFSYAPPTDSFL

| SMILES | observed | method | concentration | remaining binding |
| --- | --- | --- | --- | --- |
| CN(C)C(=O)Cn1cc(-c2nc([C@@](C)(c3ccc(-c4cnc(N)nc4)cc3)C3CC3)no2)cn1 | cell-free assay | competition with immobilised ligand | 1 µM | 91% |
| CN(C)c1nccc(-c2cnc3ncccn23)n1 | binding |  | 1 µM | 79% |
| COc1ncc2cc3ccccc3nc2c1C#N | cell-free assay | competition with immobilised ligand | 5 µM | 94% |
| O=C(c1ccc(Nc2nccc(-c3cc4ccccc4s3)n2)cc1)N1CCC(N2CCCC2)CC1 | binding | competition with immobilised ligand | 1 µM | 1.1% |
| COc1cnc(Nc2cccc(S(N)(=O)=O)c2)nc1N1CCN(c2ccccc2)C(=O)C1 | binding | competition with immobilised ligand | 1 µM | 94% |
| CN(C)CC#Cc1ccc(OCCCc2sc(N3CCc4cccc(C(=O)Nc5nc6ccccc6s5)c4C3)nc2C(=O)O)c(F)c1 | cell-free assay | competition with immobilised ligand | 1 µM | 100% |
| C[C@@H]1CCN(c2nccc(-c3cnn4ncccc34)n2)C1 | binding |  | 1 µM | 58% |
| CC(=O)Nc1c(C(C)=O)c(=O)n(C)c2nc(-c3ccc(Cl)cc3Cl)c(-c3ccc(Cl)cc3)cc12 | cell-free assay | competition with immobilised ligand | 1 µM | 100% |
| c1cnn2ncc(-c3ccnc(N4CCC45COC5)n3)c2c1 | binding |  | 1 µM | 55% |
| O=C1NC(c2ccccn2)Sc2ccccc21 (stereo not shown) | cell-free assay | competition with immobilised ligand | 1 µM | 87% |
| CN(C)c1nccc(-c2cnn3ncccc23)n1 | binding |  | 1 µM | 69% |
| CCN1CCN(Cc2ccc(C(=O)Nc3ccc(C)c(Oc4ccc5c(c4)CC(=O)N5)c3)cc2C(F)(F)F)CC1 | binding | competition with immobilised ligand | 1 µM | 79% |
| O=C(c1ccc(Nc2ncc(Cl)c(-c3cc4ccccc4s3)n2)cc1)N1CCC(N2CCCC2)CC1 | binding | competition with immobilised ligand | 1 µM | 0.1% |
| CN(C)c1ncc(F)c(-c2cnn3ncccc23)n1 | binding |  | 1 µM | 79% |
| Nc1ncc2c(n1)-c1c([nH]c3ccc(C#CC4CC4)cc13)CCCC2 | binding | competition with immobilised ligand | 1 µM | 88% |
| CNCc1ccccc1-c1csc([C@H](C)Nc2nc(C)nc3cc(OC)c(OC)cc23)c1 | cell-free assay | competition with immobilised ligand | 1 µM | 91% |
| O=C(NCCCN1CCOCC1)c1ccc(Nc2nccc(-c3cc4ccccc4s3)n2)cc1 | binding | competition with immobilised ligand | 1 µM | 8% |
| CN(CCCC(F)(F)F)c1nccc(-c2cnn3ncccc23)n1 | binding |  | 1 µM | 85% |
| Cc1nc(Cc2cccc(C(F)(F)F)c2)sc1-c1ccc(C(N)=O)nc1 | cell-free assay | competition with immobilised ligand | 1 µM | 100% |
| C=CC(=O)N1CCC(C(=O)NCC(=O)N2CCN(c3nc(-c4cnc(N)nc4C(F)F)nc(N4CCOCC4)n3)CC2)CC1 | binding | competition with immobilised ligand | 1 µM | 85% |
| N[C@H]1CCN(c2nccc(-c3cnn4ncccc34)n2)C1 | binding |  | 1 µM | 91% |
| O=C(Nc1c[nH]nc1C(=O)NC1CCNCC1)c1cc(F)cc(F)c1 | binding | competition with immobilised ligand | 1 µM | 100% |
